Screening data (PubChem BioAssay)
Ecoli tolC: growth inhibitors of E. coli tolC mutant, primary screen, strain BW25113 ΔtolC::kan, 384-well; growth inhibition, % at 10 µM (by protocol); 65,000 tested, 2.2% active; OD615;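 active = growth inhibition at or above a cutoff equal to the mean over every tested compound plus 3 SD, cut at about 60% in these data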;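 note: growth measured after 20 h incubation at 37 °C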
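System: E. coli ΔtolC::kan strain BW25113; Buffer or medium: LB broth supplemented with 50 µg/mL kanamycin; Compound: 10 µM final, single dose; Incubation: bacterial growth with compound for 20 h at 37 °C; Signal: A615 absorbance measurement; Evaluation: growth inhibition in percent.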
CYP2C19 activ: human CYP2C19 activators, primary screen, biochemical, luminescence; Cytochrome P450 2C19 (Homo sapiens), P33261; recombinant CYP2C19, luciferin-H EGE luminescence; stronger effect = higher value; 0 = fully inhibited enzyme, 1 = untreated enzyme; activation factor at 5 µM; 96,000 tested, under 10 active;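 active = activation factor of at least 2 at 5 µM in the primary screen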
CYP2C9 act: human CYP2C9 activators, primary screen, biochemical, luminescence. Cytochrome P450 2C9 (Homo sapiens), P11712. recombinant CYP2C9, luciferin-H conversion; stronger effect = higher value; factor 1 = untreated enzyme, 0 = blocked. activation factor at 5 µM. 96,000 tested, 1.4% active;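 active = activation factor of 2 or more for CYP2C9 at a 5 µM dose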
Target sequence (P11712 whole entry, looked up): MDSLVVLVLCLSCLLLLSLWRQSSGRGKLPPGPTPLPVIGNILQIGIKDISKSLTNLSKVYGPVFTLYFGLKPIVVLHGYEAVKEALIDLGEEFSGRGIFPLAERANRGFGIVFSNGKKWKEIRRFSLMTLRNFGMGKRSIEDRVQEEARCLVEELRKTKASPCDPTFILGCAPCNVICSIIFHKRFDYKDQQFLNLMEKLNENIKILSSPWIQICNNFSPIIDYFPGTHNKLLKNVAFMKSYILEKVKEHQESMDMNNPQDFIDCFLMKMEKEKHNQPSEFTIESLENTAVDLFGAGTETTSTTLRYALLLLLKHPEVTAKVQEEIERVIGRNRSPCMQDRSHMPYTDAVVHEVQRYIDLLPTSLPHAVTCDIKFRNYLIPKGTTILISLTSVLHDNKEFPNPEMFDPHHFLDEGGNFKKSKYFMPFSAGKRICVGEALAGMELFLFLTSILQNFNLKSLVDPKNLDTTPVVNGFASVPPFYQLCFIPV
CYP2C19 inhib: blockers of cytochrome P450 2C19 activity – biochemical, luminescence, ADME assay, primary screen | P33261 | 96,000 tested, 21% active | AID 778, 2007 | inhibition, % at 5 µM | CYP2C19 Supersomes, luciferin-H EGE luminescence, 30 min;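 active = CYP2C19 inhibition above a set limit at 5 µM in the primary screen, cut at about 50% in these data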
E coli WT exp: growth inhibitors of wild-type E. coli, primary screen, strain BW25113, expanded library, OD600; 98,000 tested, 0.15% active; growth inhibition, % at 100 µM; OD600 absorbance;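 active = growth inhibition above about 50% at one test dose, limit read from the data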;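 note: growth measured after 20 h incubation at 37 °C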
CYP2C9 inhib: blockers of cytochrome P450 2C9 activity – biochemical, luminescence, ADME assay, primary screen; P11712; CYP2C9 Supersomes, luciferin-H conversion; inhibition, % at 5 µM; 96,000 tested, 20% active;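 active = blocking of liver enzyme CYP2C9 beyond about 50% at 5 µM, limit read from the data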
Each line names hits and unclear results; the compound was inactive in the other large screens. Only some compounds are listed: those with a hit (about 29% of all), similar ones and a draw of the others.

COc1ccc(OC)c(N)c1	none
CCCCn1c(=S)[nH]c2c(oc3ccc(Cl)cc32)c1=O	none (no result: CYP2C19 activ, CYP2C9 act, CYP2C19 inhib, E coli WT exp, CYP2C9 inhib)
Cc1cc(C)n(S(=O)(=O)c2ccc3ccccc3c2)n1	CYP2C9 act 2.3, CYP2C19 inhib 61
Cc1ccn2c(/C=N/OCc3cccc(F)c3)c(-c3ccc(Cl)cc3)nc2c1	none (no result: Ecoli tolC)
CSc1ccccc1NC(=O)CCn1c(=O)sc2ccccc21	CYP2C19 inhib 52
O=C(O)CCc1nn2c3ccccc3nc2n(CCN2CCCCC2)c1=O	none (no result: CYP2C19 activ, CYP2C9 act, CYP2C19 inhib, CYP2C9 inhib)
c1ccc(-c2cc(N3CCOCC3)nc(-c3ccccc3)n2)cc1	none
Cc1ccc(CS(=O)(=O)CCC(=O)NCc2cccs2)cc1	none
COc1ccc(C(CNC(=O)C2CC(=O)N(Cc3ccc(C)cc3)C2)N(C)C)cc1 (stereo not drawn)	none
CCOc1ccccc1N1CC(C(=O)N2CCc3ccccc3C2)CC1=O (stereo not drawn)	none (no result: Ecoli tolC)
COc1ccc(-c2cnc(SCC(=O)Nc3cc(C)on3)n2Cc2ccco2)cc1	Ecoli tolC 80, CYP2C19 inhib 61, CYP2C9 inhib 88
O=C(COC(=O)c1cccs1)NC1CCCCC1	CYP2C19 inhib 92
Cc1ccc(CN(Cc2cc3cccc(C)c3[nH]c2=O)C(=O)N(C)C)cc1	CYP2C19 inhib 52 (no result: E coli WT exp)
CCc1ccccc1N1C(=O)C2CC=CCC2C1=O (stereo not drawn)	none
CCN(CC)c1ccc(NC(=O)COC(=O)C23CCC(=O)N2c2ccccc2S3)cc1 (stereo not drawn)	none (no result: Ecoli tolC)
COc1ccc(OC)c(C2C3=C(CCCC3=O)Nc3nc4ccccc4n32)c1 (stereo not drawn)	none (no result: CYP2C19 activ, CYP2C9 act, CYP2C19 inhib, E coli WT exp, CYP2C9 inhib)
CC(/C=C1\SC(=S)N(NC(=O)c2ccc(C)cc2)C1=O)=C\c1ccccc1	CYP2C9 inhib 61 (no result: Ecoli tolC)
Cc1cc(Br)ccc1SCC(=O)OCC(=O)N1CCN(C(=O)c2ccco2)CC1	CYP2C19 inhib 66, CYP2C9 inhib 61
COC(=O)C1CCN(C(=O)COc2ccc(Cl)cc2)CC1	CYP2C19 inhib 86
CCCCOC(=O)CCn1[nH]c(=O)c2ccccc2c1=O	CYP2C19 inhib 84, CYP2C9 inhib 92
COC(=O)Cn1c(=O)c2c(nc3n2CC(C)CN3c2ccc(C)c(C)c2)n(C)c1=O (stereo not drawn)	none (no result: CYP2C19 activ, CYP2C9 act, CYP2C19 inhib, E coli WT exp, CYP2C9 inhib)
CC1(C)CC2(CCO1)OC(=O)CC2C(=O)Nc1cccc2ccccc12 (stereo not drawn)	none (no result: Ecoli tolC)
CCOc1c(OC)ccc2c3c(c(=O)oc12)CCCC3	CYP2C9 act 2.6, CYP2C19 inhib 76 (no result: Ecoli tolC)
CCOC(=O)N1CCN(C(=O)C(c2ccccc2)c2ccccc2)CC1	none
O=S(=O)(Nc1ccc2c(c1)OCCO2)c1ccc(F)cc1	CYP2C19 inhib 88, CYP2C9 inhib 69 (no result: Ecoli tolC)
CC(C)(C)NC(=O)CN(C(=O)CNS(=O)(=O)c1ccccc1)c1ccc2c(c1)OCCO2	none (no result: Ecoli tolC)
COc1ccc(OC)c(NC(=O)Cc2coc3ccc4ccccc4c23)c1	CYP2C19 inhib 96 (no result: Ecoli tolC)
NC(=O)c1oc2ccccc2c1NC(=O)c1ccco1	CYP2C9 act 3.7
CCn1c(SCC(=O)Nc2ccccc2OC)nc2ccccc2c1=O	CYP2C19 inhib 61, CYP2C9 inhib 86 (no result: Ecoli tolC)
O=S(=O)(Nc1ccc2c(c1)OCO2)c1ccccc1	CYP2C19 inhib 100, CYP2C9 inhib 88 (no result: Ecoli tolC)
Cn1c(SCc2nc3ccccc3s2)nnc1-c1cccs1	CYP2C19 inhib 92.1
CN(CCCC(=O)NCc1ccco1)S(=O)(=O)c1ccccc1	none
Cc1cc2ncn(-c3ncnc4sc(C)c(C)c34)c2cc1C	CYP2C19 inhib 91.4, CYP2C9 inhib 83.2
COc1cccc(N(CC(=O)N2CCN(C)CC2)S(=O)(=O)c2ccc(C)cc2)c1	none
Cc1cccc(N2CCN(C(=O)c3c(C)nn(Cc4ccccc4Cl)c3C)CC2)c1C	none (no result: Ecoli tolC)
S=C(NCc1ccccc1)NCc1ccccc1	CYP2C19 inhib 89.7 (no result: Ecoli tolC)
CCOc1ccccc1N(CC(=O)Nc1cccnc1)S(C)(=O)=O	none (no result: Ecoli tolC)
Cc1cc(C)n2cc(CSCc3ccco3)nc2n1	CYP2C9 inhib 70
Cc1cc(C)cc(OCC(=O)OCC(=O)NCc2ccco2)c1	none (no result: Ecoli tolC)
